High-throughput results as filed in PubChem.
The list is not random: actives were taken first. Their share in the collection is about 4.3%.
Hep lipid drop: hepatic lipid droplet formation modulation | AML12 mouse hepatocytes, oleate lipid droplets, BODIPY imaging | inhibition, % at 6.5 µM | hit rate 0.4% among 240,000;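 active = lipid droplet intensity inhibited by at least 50%, with more than 500 cells counted; inconclusive = wells with under 300 cells, treated as cytotoxic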
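Assay system: AML12 hepatocytes (mouse); Probe or stimulus: oleic acid at 100 µM to induce lipid droplet formation; Dosing: compound at 6.5 µM only; Schedule: compound with oleate, overnight; Detection: fluorescence imaging, 20x objective, two fields per well; Measure: % inhibition of lipid droplet signal.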
SR-BI DiI-HDL act: activators of SR-BI mediated HDL lipid uptake. CHO ldlA[mSR-BI] cells, DiI-HDL uptake fluorescence, 3 h; 100 = double the neutral-control signal. activation, % at 12.5 µM. hit rate 0.096% among 320,000. AID 504775;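 active = mean replicate activation of at least 60% and every replicate at or above 60%; inconclusive = mean or all-replicate condition met, but not both; inactive = mean below 60% and not all replicates reaching 60%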;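 note: 0% = median plate neutral-control signal and 100% = twice that signal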
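System: CHO ldlA[mSR-BI] cells / Medium: HEPES-buffered (25 mM, pH 7.4) F12 plus 0.5% BSA / Probe or stimulus: labelled HDL, 10 µg/mL / Doses: single compound concentration, delivered by pin transfer / Schedule: 3 h, 37 °C / Measured by: DiI fluorescence, bottom read / Measure: cell-associated DiI fluorescence as measure of HDL uptake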
SMARCA2 act: SMARCA2 function activation, primary screen; MG213 cells, MMTV-luciferase reporter, dexamethasone, overnight; hit rate 1% among 370,000; activation, % at 9.1 µM; in the data active = activation above about 7.8%;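 note: 0% = vehicle wells and 100% = reference activator wells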
SR-BI DiI inh: blocks mouse SR-BI lipid uptake from DiI-HDL. Q61009. hit rate 0.96% among 320,000. ldlA[mSR-BI] CHO cells, DiI-HDL uptake fluorescence, 3 h. inhibition, % at 12.5 µM. AID 488896;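 active = mean replicate inhibition of at least 70% and a set share of replicates each scoring 70 or more; inconclusive = meets just one of the two criteria; inactive = fails both criteria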;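 note: 0% = median of neutral control wells and 100% = median of positive control wells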
AHR activator: activators of human aryl hydrocarbon receptor | P35869 | AHR-responsive luciferase reporter cells, luminescence | activation, % at 5 µM | hit rate 2.5% among 320,000 | AID 2796; in the data active = activation above about 47%;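 note: 0% = vehicle wells and 100% = reference agonist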
Target sequence (P35869 whole entry, looked up): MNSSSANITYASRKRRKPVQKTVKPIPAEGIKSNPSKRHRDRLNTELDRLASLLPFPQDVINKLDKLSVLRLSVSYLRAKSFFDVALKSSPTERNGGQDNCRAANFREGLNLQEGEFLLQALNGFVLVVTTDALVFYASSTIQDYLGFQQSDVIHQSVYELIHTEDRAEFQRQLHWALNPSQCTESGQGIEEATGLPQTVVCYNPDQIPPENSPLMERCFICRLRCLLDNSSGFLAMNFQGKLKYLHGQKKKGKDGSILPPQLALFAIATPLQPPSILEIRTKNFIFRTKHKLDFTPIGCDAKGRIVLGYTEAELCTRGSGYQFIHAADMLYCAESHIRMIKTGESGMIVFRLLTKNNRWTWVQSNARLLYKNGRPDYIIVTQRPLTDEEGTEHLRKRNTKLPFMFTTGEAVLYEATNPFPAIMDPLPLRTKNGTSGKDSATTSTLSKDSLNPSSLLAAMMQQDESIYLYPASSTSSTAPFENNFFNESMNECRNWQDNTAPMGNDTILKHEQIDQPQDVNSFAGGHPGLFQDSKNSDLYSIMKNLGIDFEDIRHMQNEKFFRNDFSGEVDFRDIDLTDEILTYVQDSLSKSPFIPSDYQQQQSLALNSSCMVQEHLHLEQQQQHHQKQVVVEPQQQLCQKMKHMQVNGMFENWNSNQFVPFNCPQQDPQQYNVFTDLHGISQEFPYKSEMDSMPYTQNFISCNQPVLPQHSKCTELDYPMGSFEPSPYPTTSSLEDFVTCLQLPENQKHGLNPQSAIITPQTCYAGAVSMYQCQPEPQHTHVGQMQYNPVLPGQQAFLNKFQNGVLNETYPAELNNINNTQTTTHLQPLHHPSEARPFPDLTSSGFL
CR mimetic SO: caloric restriction mimetics inhibiting age-related superoxide in yeast. S. cerevisiae aged cells, superoxide DHE fluorescence; stronger effect = lower value. superoxide response (% of plate mean), % at 10 µM. hit rate 0.18% among 330,000;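 active = superoxide response under a set limit, about three screen SD below normal, cut at about 65% in these data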;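 note: yeast aged for seven days with compound at 30 °C before DHE staining; 100% = average MFI of all compound-treated wells on the plate with controls excluded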
* marks the source's active call; other numbers are inactive results; ? = inconclusive; · = not tested or not shown.

SMILES	Hep lipid drop	SR-BI DiI-HDL act	SMARCA2 act	SR-BI DiI inh	AHR activator	CR mimetic SO
CC(C)(C)OC(=O)N1C[C@@]23C[C@H](c4cccc(F)c4)[C@@H](C[C@@H]2S1(=O)=O)O3	·	·	-1	·	·	·
N#Cc1cc(-c2ccccc2)nn1-c1ccccc1	18	-22	-2	22	68*	112
C#CCCN([C@H](C(=O)OC)C(C)C)S(=O)(=O)c1ccccc1Br	·	·	-4	·	·	·
CC(=O)c1sc(N/N=C\c2c(O)ccc3ccccc23)nc1C	·	-97	2	97*	65*	103
Cc1ccc(CNC(=O)C2CCCN(c3cnccn3)C2)cc1 (configuration not stated)	3	7	7	-7	58*	85
Cc1ncc(CO)c(/C=N/NC(=S)Nc2cccc(Cl)c2)c1O	11	-5	·	5	54*	75
O=C(Nc1ccc(C(F)(F)F)cc1)OC1CCC12CCC(c1ccccc1)CC2 (configuration not stated)	·	·	-2	·	·	·
COC(=O)[C@]12C[C@H](CC(=O)NCc3cccc4ccccc34)C(=O)N(Cc3ccco3)C1=C[C@H](C(C)(C)C)O[C@@H]2C	·	·	-4	·	·	·
CC(C)N1Cc2nnn(Cc3ccc(F)cc3)c2-c2cc(F)ccc2S1(=O)=O	·	·	-4	·	·	·
CCn1c(=O)n(CC(=O)N2CCC(C)CC2)c(=O)c2ccccc21	·	·	-3	·	·	·
COc1ccc(/C=C2\CC3(OC(=O)c4ccccc4)CCCN2C3)cc1 (configuration not stated)	·	·	1	·	·	·
Fc1cc(NC(=S)NCc2ccc(CNC(=S)Nc3ccc(Cl)c(F)c3)cc2)ccc1Cl	-1	-73	-1	73*	1	73
O=[N+]([O-])c1ccc(C2Oc3ccccc3C3CC(c4ccccc4)=NN32)s1 (configuration not stated)	-5	·	·	·	59*	106
C[C@H](O)[C@@H]1C(=O)N2CCc3c([nH]c4c(-c5ccc6c(c5)OCO6)cccc34)[C@@H]2C[C@@H]1N(C)C(=O)c1ccccc1F	·	·	-4	·	·	·
CC1=NN(c2ccccc2)C(=O)C1N=Nc1ccc(N)cc1 (configuration not stated)	4	-58	-2	58	49*	96
COc1ccc(C(=O)Nc2cccc(-c3ccc(N4CCOCC4)nn3)c2)cc1OC	·	-75	5	75*	8	84
CSc1cccc(NC(=O)N2CCc3ccc(NC(=O)c4ccccn4)cc3C2)c1	-1	-76	2	76*	23	106
CCOc1ccc(C(=O)NC(=S)Nc2ccccn2)cc1[N+](=O)[O-]	16	12	0	-12	0	91
O=C(N/N=C/c1ccc[nH]1)c1sc2ccccc2c1Cl	·	-75	1	75*	27	126
C=CCn1cc(/C=N/Nc2nc3ccccc3[nH]2)c2ccccc21	-6	-39	-4	39	146*	85
CCOC(=O)N1CCC(Nc2cc(C)nc3c(-c4ccccc4OC)c(C)nn23)CC1	-14	-9	-5	9	-2	97
COc1ccc(CCNC(=O)c2[nH]c(C)c(C(C)=O)c2C)cc1OC	8	-15	4	15	74*	92
COc1ccc([N+](=O)[O-])cc1NC(=O)Nc1ccc(OC)c(OC)c1	1	-76	-2	76*	13	105
COc1cc(NC(=O)CSc2nc(C)cc(=O)[nH]2)cc(OC)c1	·	·	-6	·	·	·
C=CCN1[C@H](CC(C)C)COc2cccc(N3CCSCC3)c2S1(=O)=O	·	·	-3	·	·	·
SMILES	Hep lipid drop	SR-BI DiI-HDL act	SMARCA2 act	SR-BI DiI inh	AHR activator	CR mimetic SO
COC(=O)[C@]12C[C@H](CC(=O)NCc3cccs3)C(=O)N(Cc3ccc(Cl)cc3Cl)C1=C[C@H](C(C)(C)C)O[C@@H]2C	·	·	-6	·	·	·
COC(=O)C1CN(Cc2ccccc2)CCS(=O)(=O)N1Cc1cn(Cc2ccc(F)cc2)nn1 (configuration not stated)	·	·	4	·	·	·
O=C(N[C@@H]1CC[C@H]2SC[C@H](C(=O)O)N2C1=O)OCC1c2ccccc2-c2ccccc21	·	·	-3	·	·	·
NC(=S)N/N=C/c1ncc(C(F)(F)F)cc1Cl	-26	-73	·	73*	6	103
O=C(NCCc1ccccc1)OCc1cn(Cc2ccccc2C(F)(F)F)nn1	·	·	-5	·	·	·
Cc1cc(OC(F)F)ccc1NC(=O)Nc1ccc2c(c1)OCO2	8	-8	-3	8	66*	114
CC(C)(C)NC(=O)C(c1c[nH]c2ccccc12)N(C(=O)Cn1nnc(-c2ccc(Cl)cc2)n1)c1ccccc1F (configuration not stated)	-4	-3	-4	3	2	97
COc1cc(SC)ccc1C(=O)Nc1ccc(C)cc1	6	-61	3	61	25	107
COC(=O)c1[nH]c2ccc(C)cc2c1NC(=O)Oc1ccccc1	1	-6	3	6	54*	103
CSc1sc(C(=O)NN)c2c1C1(CCC2)SCCS1	-28	-107	7	107*	32	95
O=C(c1ccc(Cl)cc1)N1N=CCC1(O)c1ccc(Cl)cc1 (configuration not stated)	14	-88	-3	88*	5	110
CC(C)[C@@H]1CC[C@@H](C)C[C@H]1OC[B-](F)(F)F	·	·	1	·	·	·
CCOc1ccccc1NC(=O)CSc1nnc2ccc(-c3cccnc3)nn12	-11	-22	-1	22	49*	94
CCc1ccc2[nH]c3nc(C)cc(C)c3c(=O)c2c1	6	-9	3	9	48*	111
O=C(O)C1Nc2c(O)cc(Cl)c([N+](=O)[O-])c2C2C=CCC12 (configuration not stated)	·	-83	-4	83*	2	73
CN(CCCOC(=O)c1cc2ccccc2o1)C1CN(Cc2cn(Cc3ccc([N+](=O)[O-])cc3)nn2)S(=O)(=O)C1 (configuration not stated)	·	·	-1	·	·	·
CN1CCc2c(sc(/N=C/c3c[nH]c4ccccc34)c2C(N)=O)C1	-2	·	-3	·	76*	98
Cc1ccccc1NC(=O)N(C)[C@H]1C[C@H]2c3[nH]c4c(-c5ccccc5)cccc4c3CCN2C[C@H]1[C@H](C)O	·	·	0	·	·	·
Cc1cccc(Cl)c1-n1nnnc1C1(C)CSCC(=O)N1Cc1ccc(F)cc1 (configuration not stated)	·	·	1	·	·	·
C/C(=N\NC(=S)Nc1cc(S(=O)(=O)N2CCOCC2)ccc1Cl)c1ccc(N2CCOCC2)cc1	-5	-102	-1	102*	9	88
COC(=O)c1cc2c(c3c4cc(OC)ccc4n(C(=O)c4ccccc4)c13)C(=O)N(Cc1ccco1)C2	·	·	2	·	·	·
Cn1nc(-c2ccc(Cl)cc2)c2cc(C(=O)NCC3CCCO3)sc21 (configuration not stated)	·	-87	-2	87*	57*	106
CCOc1ncccc1C(=O)Nc1nc(C(C)(C)C)cs1	16	-18	-2	18	59*	92
COc1ccc2c3n([n+]([O-])c2c1)CCN=C3c1cc(Cl)c(N)c(Cl)c1	·	-60	1	60	69*	85
Cc1cc2c(nc1C)CCCN2S(=O)(=O)c1ccc(C(F)(F)F)cc1	·	·	-3	·	·	·
C[C@H]1C2CC(OC(=O)Nc3cccc(Cl)c3)C(C2)[C@H]2CCCCN21 (some centres not stated)	·	·	-3	·	·	·
COCCNC(=O)c1c(N)n(CCCn2ccnc2)c2nc3ccccc3nc12	·	·	-2	1	53*	109
